What all share (type): functional, cell-based
Test [1] concerns the target T1, Somatostatin receptor type 2 (Homo sapiens, UniProt P30874). Kind of test: Antagonist activity at T7 epitope tagged human cloned sst2 receptor expressed in HEK293 cells assessed as inhibition of receptor internalization upto 10 uM by ELISA. The procedure, abridged:
(§1)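 Surface T7-tagged sst2 on HEK-sst2 cells labelled with anti-T7 antibody 2 h RT in DMEM-LH, then cells exposed 30 min at 37 °C to analogue (alone up to 10 μM or with [Tyr3]-octreotide), fixed in 3% paraformaldehyde, probed with HRP anti-mouse IgG, ABTS read at OD405; surface receptor as % of untreated; mean ± SEM, three experiments in duplicate.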

Test [2] has as its target T1, Somatostatin receptor type 2. Kind of test: Antagonist activity at T7 epitope tagged human cloned sst2 receptor expressed in HEK293 cells assessed as inhibition of [Tyr3]octreotide-induced receptor internalization upto 10 uM. The procedure, abridged: as §1
Test [3] has the same target. In words: Antagonist activity at T7 epitope tagged human cloned sst2 receptor expressed in HEK293 cells assessed as inhibition of [Tyr3]octreotide-induced receptor internalization upto 10 uM by immunofluorescence-based assay. The procedure, abridged: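 Immunofluorescence microscopy with sst2-specific antibody R2-88 on HEK-sst2 cells treated 30 min with vehicle, 100 nM [Tyr3]-octreotide, 100 nM [Tyr3]-octreotide plus 100-fold excess (10 μM) analogue, or analogue alone at 10 μM; internalization scored as punctate perinuclear staining.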

The target is the same in test [4]. Kind of test: Antagonist activity at T7 epitope tagged human cloned sst2 expressed in HEK293 cells assessed as intracellular calcium release upto 10 uM. The procedure, abridged: (§2)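 HEK-sst2 cells seeded on poly-D-lysine, cultured 1 day, loaded with Fluo-4NW dye (assay buffer HBSS/20 mM HEPES, 2.5 mM probenecid) 30 min 37 °C plus 30 min RT. Analogues alone up to 10 μM, or [Tyr3]-octreotide with 100-fold excess analogue; fluorescence (ex 485/em 520 nm) recorded 60 s at RT; percentage of ionomycin (25 μM) maximum over baseline; ≥3 experiments in triplicate.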
(In general: A change in cytosolic calcium serves as a functional read-out for many receptors and channels.)

Test [5] shares this target. In words: Antagonist activity at T7 epitope tagged human cloned sst2 expressed in HEK293 cells assessed as [Tyr3]octreotide-induced intracellular calcium release upto 10 uM. The procedure, abridged:
as §2

SMILES strings stand for the structures. Activity calls are given as the source filed them. No cut-off for these calls is given here.

T1 sequence (P30874 whole entry): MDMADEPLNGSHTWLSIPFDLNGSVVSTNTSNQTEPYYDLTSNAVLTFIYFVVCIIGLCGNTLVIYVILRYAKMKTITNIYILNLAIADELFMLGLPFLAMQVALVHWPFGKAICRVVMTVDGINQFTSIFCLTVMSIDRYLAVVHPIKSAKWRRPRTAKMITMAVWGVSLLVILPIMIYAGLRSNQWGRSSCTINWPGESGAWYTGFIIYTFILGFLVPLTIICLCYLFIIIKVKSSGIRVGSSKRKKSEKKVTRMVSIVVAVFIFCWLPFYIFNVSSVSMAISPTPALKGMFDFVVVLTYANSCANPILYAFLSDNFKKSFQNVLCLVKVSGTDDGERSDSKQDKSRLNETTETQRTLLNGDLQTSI

Regarding `C[C@@H](O)[C@@H]1NC(=O)[C@H](CCCCN)NC(=O)[C@@H](Cc2c[nH]c3ccccc23)NC(=O)[C@H](Cc2ccc(O)c(I)c2)NC(=O)[C@H](NC(=O)[C@@H](Cc2ccc([N+](=O)[O-])cc2)NC(=O)CN2CCN(CC(=O)O)CCN(CC(=O)O)CCN(CC(=O)O)CC2)CSSC[C@@H](C(=O)N[C@H](Cc2ccc(O)cc2)C(N)=O)NC1=O`, the outcome in test [1] and in test [4] was inactive. The outcome in test [2], in test [3] and in test [5] was Active.

The values above are taken from ChEMBL document CHEMBL1157505, “Design and in vitro characterization of highly sst2-selective somatostatin antagonists suitable for radiotargeting” (J Med Chem, 2008).
